Experimental data as given in ChEMBL document CHEMBL4602711, “Catching a Moving Target: Comparative Modeling of Flaviviral NS2B-NS3 Reveals Small Molecule Zika Protease Inhibitors” (ACS Med Chem Lett, 2020).
The source made the active and inactive calls.

Legend:
[1] = biological target: Genome polyprotein (West Nile virus, UniProt P06935); experiment: Inhibition of C-terminal His6-tagged West Nile virus NS2B (52 to 96 residues)-G4SG4-NS3 (1 to 184 residues) expressed in Escherichia coli BL21(DE3) cells using Boc-Gly-Lys-Arg-AMC33 as substrate measured for 600 secs by fluorescence based assay
Summary of the method: (§1)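 Ki values were obtained by fluorescence-based protease assays, only for ligands below the 50 μM inhibition cutoff. The commercially available racemic mixtures were tested.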

[2] = Inhibition of N-terminal His6-tagged DENV2 NS2B-NS3 protease using Boc-Gly-Lys-Arg-AMC33 as substrate measured for 600 secs by fluorescence based assay; parameters: species or system dengue virus type 2; summary of the method: as §1
[3] = biological target: Genome polyprotein (West Nile virus) (UniProt P06935); experiment: Inhibition of C-terminal His6-tagged West Nile virus NS2B (52 to 96 residues)-G4SG4-NS3 (1 to 184 residues) expressed in Escherichia coli BL21(DE3) cells at <50 uM using Boc-Gly-Lys-Arg-AMC33 as substrate measured for 600 secs by fluorescence based assay
[4] = biological target: Nonstructural protein 3 (Zika virus, UniProt A0A024AXB9); experiment: Inhibition of Zika virus NS2B-NS3 protease using Bz-Nle-Lys-Lys-Arg-AMC as substrate preincubated for 10 mins followed by substrate addition and measured for 70 secs by fluorophotometric analysis; summary of the method: as §1
[5] = system: dengue virus type 2; experiment: Inhibition of N-terminal His6-tagged DENV2 NS2B-NS3 protease at<50 uM using Boc-Gly-Lys-Arg-AMC33 as substrate measured for 600 secs by fluorescence based assay
[6] = biological target: Nonstructural protein 3 (Zika virus) (UniProt A0A024AXB9); experiment: Inhibition of Zika virus NS2B-NS3 protease at <50 uM using Bz-Nle-Lys-Lys-Arg-AMC as substrate preincubated for 10 mins followed by substrate addition and measured for 70 secs by fluorophotometric analysis
Chain of Nonstructural protein 3 (Zika virus) (A0A024AXB9 as listed by the source): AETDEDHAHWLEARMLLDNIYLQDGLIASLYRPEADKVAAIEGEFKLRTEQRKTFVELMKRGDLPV

Chain of Genome polyprotein (P06935 1371-1501 limits assumed): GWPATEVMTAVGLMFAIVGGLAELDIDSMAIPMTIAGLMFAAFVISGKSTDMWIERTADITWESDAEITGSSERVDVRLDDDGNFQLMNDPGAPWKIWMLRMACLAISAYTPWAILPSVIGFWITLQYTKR
Chain of Genome polyprotein (P06935 1502-2120 limits assumed): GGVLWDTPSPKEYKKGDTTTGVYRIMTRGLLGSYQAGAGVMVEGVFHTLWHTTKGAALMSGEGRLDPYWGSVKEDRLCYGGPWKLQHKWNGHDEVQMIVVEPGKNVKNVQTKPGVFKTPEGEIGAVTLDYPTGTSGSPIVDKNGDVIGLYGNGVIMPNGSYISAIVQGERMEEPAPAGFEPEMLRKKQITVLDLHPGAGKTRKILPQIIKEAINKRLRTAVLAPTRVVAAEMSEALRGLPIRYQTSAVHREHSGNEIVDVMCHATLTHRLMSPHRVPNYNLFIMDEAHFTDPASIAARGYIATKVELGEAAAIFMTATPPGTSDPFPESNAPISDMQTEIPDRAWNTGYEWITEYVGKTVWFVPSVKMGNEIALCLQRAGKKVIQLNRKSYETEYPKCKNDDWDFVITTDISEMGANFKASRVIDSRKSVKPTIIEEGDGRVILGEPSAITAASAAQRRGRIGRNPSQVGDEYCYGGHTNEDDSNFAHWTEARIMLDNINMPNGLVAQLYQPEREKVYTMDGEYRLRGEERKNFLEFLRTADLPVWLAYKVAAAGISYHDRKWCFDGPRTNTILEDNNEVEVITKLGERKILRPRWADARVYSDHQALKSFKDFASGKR
Chain of Nonstructural protein 3 (A0A024AXB9 whole entry): as the sequence (A0A024AXB9 as listed by the source) above
Chain of Genome polyprotein (West Nile virus) (P06935 whole entry, the tested form may be a part): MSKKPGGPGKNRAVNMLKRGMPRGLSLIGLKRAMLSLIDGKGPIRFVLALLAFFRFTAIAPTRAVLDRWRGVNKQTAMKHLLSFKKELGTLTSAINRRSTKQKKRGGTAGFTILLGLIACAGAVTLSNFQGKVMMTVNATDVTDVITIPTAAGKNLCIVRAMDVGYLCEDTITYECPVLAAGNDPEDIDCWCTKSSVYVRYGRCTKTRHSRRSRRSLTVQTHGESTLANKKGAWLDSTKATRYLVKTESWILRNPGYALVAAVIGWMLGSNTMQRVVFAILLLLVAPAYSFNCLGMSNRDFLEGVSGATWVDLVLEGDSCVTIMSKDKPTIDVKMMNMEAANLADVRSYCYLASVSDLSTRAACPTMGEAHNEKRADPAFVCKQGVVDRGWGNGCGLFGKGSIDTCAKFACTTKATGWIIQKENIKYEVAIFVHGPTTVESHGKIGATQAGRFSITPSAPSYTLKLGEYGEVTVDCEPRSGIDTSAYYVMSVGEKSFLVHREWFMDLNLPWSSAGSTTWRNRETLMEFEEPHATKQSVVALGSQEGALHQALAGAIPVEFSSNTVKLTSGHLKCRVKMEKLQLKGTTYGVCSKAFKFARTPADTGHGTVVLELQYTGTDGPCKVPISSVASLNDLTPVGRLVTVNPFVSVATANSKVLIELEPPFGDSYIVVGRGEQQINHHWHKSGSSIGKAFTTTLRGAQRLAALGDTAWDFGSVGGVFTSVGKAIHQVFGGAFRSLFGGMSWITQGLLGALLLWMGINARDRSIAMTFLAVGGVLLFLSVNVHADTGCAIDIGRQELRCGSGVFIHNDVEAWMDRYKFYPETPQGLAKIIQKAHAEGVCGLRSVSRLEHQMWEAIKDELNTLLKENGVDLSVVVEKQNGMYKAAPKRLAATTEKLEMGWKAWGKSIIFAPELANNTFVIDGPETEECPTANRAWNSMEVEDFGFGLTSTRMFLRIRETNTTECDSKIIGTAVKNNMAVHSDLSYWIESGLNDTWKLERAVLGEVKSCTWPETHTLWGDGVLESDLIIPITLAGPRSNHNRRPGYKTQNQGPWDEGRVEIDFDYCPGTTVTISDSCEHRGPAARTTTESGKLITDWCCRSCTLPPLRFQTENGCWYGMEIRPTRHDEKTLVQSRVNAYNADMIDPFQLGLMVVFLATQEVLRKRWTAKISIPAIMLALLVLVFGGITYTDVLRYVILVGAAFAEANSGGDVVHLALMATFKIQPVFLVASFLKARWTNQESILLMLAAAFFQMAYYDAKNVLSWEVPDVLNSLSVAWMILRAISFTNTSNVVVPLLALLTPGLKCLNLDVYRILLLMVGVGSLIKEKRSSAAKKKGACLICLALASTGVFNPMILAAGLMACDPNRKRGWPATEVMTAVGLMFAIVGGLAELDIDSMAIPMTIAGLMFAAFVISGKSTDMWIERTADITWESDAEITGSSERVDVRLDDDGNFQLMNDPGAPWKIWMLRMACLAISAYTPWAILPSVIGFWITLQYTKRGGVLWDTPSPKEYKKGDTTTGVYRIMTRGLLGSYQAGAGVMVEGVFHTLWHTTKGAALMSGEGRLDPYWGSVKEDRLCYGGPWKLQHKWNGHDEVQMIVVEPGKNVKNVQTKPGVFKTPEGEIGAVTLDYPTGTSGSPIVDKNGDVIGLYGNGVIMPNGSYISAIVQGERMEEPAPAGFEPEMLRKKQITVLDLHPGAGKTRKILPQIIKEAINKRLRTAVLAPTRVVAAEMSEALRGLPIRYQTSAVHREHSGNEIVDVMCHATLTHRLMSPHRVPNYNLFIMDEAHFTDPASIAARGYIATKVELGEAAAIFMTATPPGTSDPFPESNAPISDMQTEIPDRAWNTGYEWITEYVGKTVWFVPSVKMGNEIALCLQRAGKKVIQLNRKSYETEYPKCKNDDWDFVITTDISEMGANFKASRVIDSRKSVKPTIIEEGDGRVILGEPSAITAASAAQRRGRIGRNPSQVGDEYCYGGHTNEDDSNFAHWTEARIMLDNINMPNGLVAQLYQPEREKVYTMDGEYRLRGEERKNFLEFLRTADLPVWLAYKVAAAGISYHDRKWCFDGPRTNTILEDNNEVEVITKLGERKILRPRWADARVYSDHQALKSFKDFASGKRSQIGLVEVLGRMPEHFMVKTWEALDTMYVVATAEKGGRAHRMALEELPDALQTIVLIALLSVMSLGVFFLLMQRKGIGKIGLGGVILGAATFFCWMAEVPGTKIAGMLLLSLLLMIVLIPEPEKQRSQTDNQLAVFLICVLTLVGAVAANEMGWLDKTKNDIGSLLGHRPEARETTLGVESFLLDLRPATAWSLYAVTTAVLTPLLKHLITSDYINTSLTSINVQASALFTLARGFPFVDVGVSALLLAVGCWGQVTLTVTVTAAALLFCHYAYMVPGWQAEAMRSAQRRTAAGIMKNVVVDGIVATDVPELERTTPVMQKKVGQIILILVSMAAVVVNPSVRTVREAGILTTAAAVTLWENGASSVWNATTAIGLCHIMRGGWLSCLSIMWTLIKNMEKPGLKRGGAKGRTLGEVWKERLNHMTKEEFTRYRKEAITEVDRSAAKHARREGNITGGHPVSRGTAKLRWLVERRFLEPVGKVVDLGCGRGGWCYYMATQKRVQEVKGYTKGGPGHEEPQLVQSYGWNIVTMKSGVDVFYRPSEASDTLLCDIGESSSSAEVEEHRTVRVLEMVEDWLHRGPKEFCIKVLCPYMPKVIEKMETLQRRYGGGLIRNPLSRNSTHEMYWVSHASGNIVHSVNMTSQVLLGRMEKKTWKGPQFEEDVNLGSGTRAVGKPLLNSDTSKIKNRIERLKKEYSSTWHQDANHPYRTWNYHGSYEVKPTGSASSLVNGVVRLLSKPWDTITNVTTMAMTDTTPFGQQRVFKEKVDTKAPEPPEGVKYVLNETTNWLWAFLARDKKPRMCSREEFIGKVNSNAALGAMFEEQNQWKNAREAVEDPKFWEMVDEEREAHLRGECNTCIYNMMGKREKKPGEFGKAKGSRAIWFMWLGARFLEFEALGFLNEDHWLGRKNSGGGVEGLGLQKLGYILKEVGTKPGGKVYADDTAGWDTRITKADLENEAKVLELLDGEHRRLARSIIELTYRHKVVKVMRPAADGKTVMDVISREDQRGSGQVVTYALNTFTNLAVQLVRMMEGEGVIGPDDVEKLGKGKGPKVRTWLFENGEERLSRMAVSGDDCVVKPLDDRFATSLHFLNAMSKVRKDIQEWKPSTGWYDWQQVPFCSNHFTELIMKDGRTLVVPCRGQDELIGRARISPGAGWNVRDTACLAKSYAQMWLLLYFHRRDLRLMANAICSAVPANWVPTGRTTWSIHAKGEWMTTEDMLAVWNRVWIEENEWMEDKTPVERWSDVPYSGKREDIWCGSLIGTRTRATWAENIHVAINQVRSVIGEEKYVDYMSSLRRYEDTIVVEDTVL

Row | Ki [1] | Ki [2] | inhibition [3] | Ki [4] | inhibition [5] | inhibition [6] | Compound
1 | 25.5 µM | 0.09 µM | Active | 2.3 µM | Active | Active | Cc1ccc(C(=O)NCC(O)CN2CCCC2)cc1OCCN (stereo not given)
2 | 7.4 µM | – | Active | 11.5 µM | – | Active | COc1cc(CN2CC(O)C2)ccc1OCC(O)CN1CCC(O)CC1 (stereo not given)
